ROCK2 inh: inhibitors of human ROCK2 kinase, primary screen, biochemical, high-throughput, luminescence; Rho-associated protein kinase 2 (Homo sapiens), O75116; purified ROCK2, Kinase-Glo ATP depletion luminescence; inhibition, % at 6 µM; actives 0.35% (n = 60,000); AID 604, 2007;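 active means inhibition above the screen-wide mean inhibition plus 3 SD, cut at about 18% in these data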;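 further: plate controls were DMSO wells for no effect and Y-27632 control wells after no-enzyme background subtraction for full effect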
SF1 activator: activators of human SF-1, primary screen, cell-based, CHO-K1, Gal4-SF-1 LBD, luciferase luminescence; Steroidogenic factor 1 (Homo sapiens), Q13285; CHO-K1 Gal4-SF-1 LBD luciferase reporter; % increase over DMSO SF-1-specific signal; activation, % at 10 µM; actives 1.9% (n = 65,000); AID 522, 2006;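 active means activation above the mean activation of all tested compounds plus 3 SD, cut at about 50% in these data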
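Test system: CHO-K1 cells co-transfected with Gal4 DBD–human SF-1 LBD, 5xGal4 luciferase reporter. Quantity: 4,000 cells per well. Compound: 10 µM only. Incubation: compound added 1 h post-seeding, 20 h exposure at 37 °C, 5% CO2. Detection: SteadyLite luciferase luminescence. Replication: one test per compound.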
JNK3 blocker: JNK3 kinase activity inhibitors, primary screen, biochemical, human, purified enzyme; Mitogen-activated protein kinase 10 (Homo sapiens), P53779; HTS; inhibition, % at 8 µM; actives 0.61% (n = 60,000); AID 746, 2007; in the data active means inhibition above about 17%;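 further: 0% = DMSO and 100% = reference inhibitor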
Target sequence (P53779 whole entry, looked up): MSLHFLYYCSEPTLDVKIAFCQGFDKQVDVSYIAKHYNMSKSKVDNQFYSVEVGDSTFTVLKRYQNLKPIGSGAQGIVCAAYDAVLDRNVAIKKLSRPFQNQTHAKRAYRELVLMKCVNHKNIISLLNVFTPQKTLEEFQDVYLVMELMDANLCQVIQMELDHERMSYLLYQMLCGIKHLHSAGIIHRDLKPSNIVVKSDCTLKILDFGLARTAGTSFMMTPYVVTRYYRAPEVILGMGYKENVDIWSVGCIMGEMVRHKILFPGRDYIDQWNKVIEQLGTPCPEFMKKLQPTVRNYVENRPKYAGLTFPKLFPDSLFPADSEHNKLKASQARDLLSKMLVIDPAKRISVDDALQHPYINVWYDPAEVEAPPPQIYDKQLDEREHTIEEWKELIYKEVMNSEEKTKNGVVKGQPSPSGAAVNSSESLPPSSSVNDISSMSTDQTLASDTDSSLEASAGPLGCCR
MMP13 inh: human MMP13 inhibitors, primary screen, biochemical, FRET peptide cleavage; Collagenase 3 (Homo sapiens), P45452; MMP-13 fTHP FRET cleavage, Mca fluorescence; inhibition, % at 4 µM; actives 0.07% (n = 65,000); AID 570, 2006;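 active means inhibition above the mean of compound-free control plate wells plus 3 SD, cut at about 14% in these data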;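 further: 0% = DMSO wells and 100% = wells with reference MMP-13 inhibitor after basal subtraction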
RORa activator: activators of orphan receptor RORA, primary screen, cell-based, luminescence | Nuclear receptor ROR-alpha (Homo sapiens), P35398 | CHO-K1 Gal4-RORA LBD luciferase reporter; percent increase over mock-subtracted basal signal | activation, % at 10 µM | actives 1.5% (n = 65,000) | AID 560, 2006;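 active means activation above the mean of all tested compounds plus 3 SD, cut at about 49% in these data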;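 further: 0% = DMSO-treated RORA cells and 100% = added signal equal to DMSO minus mock-transfected cells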
PKA inh: inhibitors of human PKA kinase activity, primary screen, biochemical, ATP-depletion luminescence, Kemptide substrate; PKA Kemptide phosphorylation, Kinase-Glo ATP luminescence; inhibition, % at 6 µM; cAMP-dependent protein kinase catalytic subunit alpha (Homo sapiens), P17612; actives 0.1% (n = 65,000);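 active means inhibition above the screen-wide mean inhibition plus 3 SD, cut at about 21% in these data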
* marks the source's active call; other numbers are inactive results; i = inactive; x = no result given. In the library only some 3.4% were active in any assay of this set; here they are far more common.

SMILES	ROCK2 inh	SF1 activator	JNK3 blocker	MMP13 inh	RORa activator	PKA inh
CSc1cccc(NC(=O)COc2ccccc2)c1	13	1	2	2	-13	12
CCOC(=O)c1ccc(NC(=O)c2cc3ccccc3o2)cc1	4	2	-6	1	12	9
CSc1ccc(-c2cc(=O)c3ccccc3o2)cc1	7	63*	4	i	32	5
O=C(Cn1c(CN2CCCCC2)nc2ccccc2c1=O)NCc1ccco1	4	-3	2	5	-8	3
Cc1c(/C(O)=C2/C(=O)C(=O)N(CCCN3CCOCC3)C2c2ccncc2)cnn1-c1ccccc1 (stereo not drawn)	-4	-2	1	3	-1	3
O=c1c2c3c(sc2nc2sc(C4CC4)nn12)CCCC3	1	37	7	-3	54*	2
N#Cc1nc(-c2ccc(OCc3ccccc3)cc2)oc1NCc1cccnc1	-1	14	-3	-20	7	-3
COc1ccccc1-c1nc(-c2ccc(C)nc2OC)no1	1	74*	-15	-10	39	-1
CCOC(=O)c1cnc2scnn2c1=O	3	-3	5	-3	-11	2
O=S(=O)(c1ccc2c(c1)OCCO2)N1CCC(n2cnc3cc(F)ccc32)CC1	6	-13	25*	-26	-10	11
CN1C(=O)c2oc3ccc(Br)cc3c(=O)c2C1c1ccncc1 (stereo not drawn)	-9	-5	-1	-15	7	-3
COc1ccc2sc(NC(C)=O)nc2c1	6	50*	-1	2	56*	8
CN(C)c1ccc(-c2nc3ccccc3n2C)cc1	-23	-59	-15	-363	-62	-8
O=C(Nc1ccc(S(=O)(=O)N2CCCCCC2)cc1)c1ccco1	1	33	4	-5	63*	9
CCCCNC(=O)c1nnn(-c2ccccc2)c1N	6	67*	4	3	24	13
CC(=O)Nc1nc2cc3c(cc2s1)OCO3	-2	39	-4	5	72*	-5
CCOc1ncccc1C(=O)OCC(=O)c1cc(C)n(Cc2ccco2)c1C	2	57*	-8	-8	91*	-6
COc1ccc(-n2c(SCC(=O)N3CCCC3)nc3c([nH]c4ccccc43)c2=O)cc1	4	9	0	2	-8	4
COc1ccc(-c2nnc(N)s2)cc1	2	7	-3	0	50*	8
CS(=O)(=O)N1CCN(c2ccccc2NC(=O)Cc2ccc(Cl)cc2)CC1	6	-4	8	-2	-26	9
O=c1oc2ccccc2cc1-c1cn2cccnc2n1	-12	36	-2	-29	55*	1
Cc1cc(F)ccc1S(=O)(=O)Nc1ccccc1C(=O)Nc1ccc2[nH]c(=O)[nH]c2c1	x	-9	x	-6	-13	-2
C=CCN(CC=C)S(=O)(=O)c1ccc2nc(NC(=O)C(C)C)sc2c1	0	20	-3	0	60*	1
CC1(C)N=C(c2ccc(Cl)cc2Cl)C(=O)N1	4	-5	-1	0	9	6
O=C(Nc1cccc2nsnc12)c1ccc2c(c1)OCCO2	9	54*	6	-5	70*	10
SMILES	ROCK2 inh	SF1 activator	JNK3 blocker	MMP13 inh	RORa activator	PKA inh
CCc1cc2c(=O)n(-c3ccccc3)cnc2s1	1	29	8	3	7	6
CCCc1cc(C(N)=O)c(NC(=O)c2ccco2)s1	10	60*	7	3	59*	0
CCOC(=O)c1cnc2c(-c3ccccc3)cnn2c1N	0	52*	1	-6	-5	4
Cc1ccc(-c2csc(NC(=O)c3ccno3)n2)cc1	x	28	x	-1	60*	-4
Cc1cccc(-n2ncc3c(NCc4ccccc4)ncnc32)c1	-2	82*	14	-8	78*	-5
COc1cccc(OCc2nnc(SCC(=O)OCc3ccccc3)o2)c1	4	7	4	-13	49*	7
CCOC(=O)c1c(C)c(C(=O)NCCOC)c(C)n1CC	-8	-6	0	-3	-5	-8
O=C(Nc1cc(=O)c2ccccc2o1)N1CCCCC1	x	13	x	-3	5	-2
Cc1nc2sccn2c1-c1nc(-c2cc3ccccc3o2)cs1	3	6	6	-3	16	6
Cc1ccccc1OCC(=O)Nc1ccc2c(c1)OCO2	2	-13	-3	-2	-3	3
Cc1ccccc1C(=O)Nc1ccc(Br)cn1	2	82*	1	3	67*	12
Cc1nn(Cc2ccccc2)c(C)c1NC(=O)CSc1nnc(-c2cc(Cl)ccc2O)n1C	2	2	7	5	12	10
COc1ccc2cnn(CCOc3ccccc3)c(=O)c2c1OC	-3	30	2	2	14	-5
CCOc1ccc2[nH]c(=O)c(CN(CCc3ccccc3)C(=O)c3cnccn3)cc2c1	0	2	2	-5	0	-1
CCOC(=O)CCCc1sc(N)nc1-c1[nH]c(=O)[nH]c1C	-2	10	25*	0	21	-4
COc1ccc(-n2nnnc2-c2cccc(OC)c2)cc1	-2	13	-4	-2	2	3
O=C(CSc1nc2ccccc2o1)Nc1nc2ccccc2s1	4	50*	3	1	3	8
COc1ccc(OC)c(Nc2ncnc3c2cnn3-c2cccc(C)c2)c1	x	26	x	4	24	10
CC1(C)CC(=O)C2=C(C1)Nc1ccccc1NC2c1ccccn1 (stereo not drawn)	-3	-9	-1	3	-16	-8
Cc1nn2cc(-c3ccc(N)cc3)nc2s1	-2	88*	-11	-7	22	-4
Cc1cc(S(=O)(=O)N2CCC(NC(=O)C34CC5CC(CC(C5)C3)C4)CC2)ccc1-n1cnnn1	-3	1	3	5	-18	-3
O=C(NCc1nc(-c2ccccc2)no1)c1cccs1	2	5	-4	2	4	1

Screening data from PubChem.
